Source: PubChem
The list is not random: actives were taken first. Their share in the collection is about 3.7%.
KCNK9 inh = KCNK9 potassium channel inhibitors, primary screen, HEK293 cells, thallium flux. FluxOR thallium flux fluorescence; active compounds read low. 310,000 tested, 1.2% active. B-score at 10 µM. Potassium channel subfamily K member 9 (Homo sapiens), Q9NPC2. AID 488922, 2010;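 active means ratio B-score over 3 SD below the library mean, with starting fluorescence within 5 SD of its mean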;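 further: negative B-score means less thallium flux so channel inhibition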
KCNQ1 pot = potentiators or activators of KCNQ1 channel, primary screen, cell-based, thallium flux, high-throughput; B-score at 10 µM; CHO-K1 KCNQ1, thallium flux FluxOR fluorescence; active compounds read high; Potassium voltage-gated channel subfamily KQT member 1 (Homo sapiens), P51787; 310,000 tested, 0.35% active;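 active means fluorescence ratio B-score, a plate-corrected score, at least three library SD, with initial intensity B-score within 5 SD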
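assay system = CHO-K1 cells stably expressing KCNQ1 | medium = assay buffer, equal DMSO in all wells | timing = 37 °C overnight plating, 90-min dark dye load, 20-min compound pretreatment | measured by = kinetic FluxOR thallium fluorescence, 10-s 1-Hz baseline, 110-s post-stimulus read | measure = fluorescence change relative to baseline, converted to B score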
KCNK3 inh = human KCNK3 channel inhibitors, primary screen, CHO cells, FluxOR thallium flux, B-score | Potassium channel subfamily K member 3 (Homo sapiens), O14649 | FluxOR fluorescence; active compounds read low | B-score at 10 µM | 340,000 tested, 0.84% active | AID 602410, 2012;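 active means B-score under library mean minus 4 SD, starting fluorescence ratio at most library mean plus 5 SD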;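 further: more negative B-score means stronger inhibition of thallium flux through KCNK3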
Kir21 inh = inhibitors of mouse Kir2.1 inward-rectifier potassium channel | HEK293-Kir2.1, FluxOR thallium flux fluorescence; active compounds read low | 310,000 tested, 0.85% active | AID 1672, 2009 | B-score at 10 µM | Inward rectifier potassium channel 2 (Mus musculus), P35561;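 active means fluorescence ratio B-score at or below minus 3 SD of library scores, with starting-brightness B-score within 2 SD, cut at about -4.2 in these data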;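 further: channel flux triggered by added potassium and thallium sulfate stimulus; B-score of peak minus minimum fluorescence over baseline after thallium stimulus; more negative B-score means stronger Kir2.1 block with less thallium influx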
KCNQ1 inh = inhibitors of human KCNQ1 channel, primary screen, cell-based, thallium flux, high-throughput | Potassium voltage-gated channel subfamily KQT member 1 (Homo sapiens), P51787 | CHO-K1 KCNQ1, FluxOR thallium flux fluorescence; active compounds read high | B-score at 10 µM | 310,000 tested, 1.3% active | AID 2642, 2010;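 active means compounds whose thallium flux B-score, printed positive for inhibition, exceeds three library SD while starting fluorescence stays within three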;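 further: channel opened by potassium depolarization with thallium stimulus after 20 min compound exposure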
hERG rescue = hERG rescue from dofetilide block, primary screen, cell-based, CHO-hERG, FluxOR thallium flux, dofetilide IC70; Voltage-gated inwardly rectifying potassium channel KCNH2 (Homo sapiens), Q12809; dofetilide IC70 present; activation (rescue from dofetilide block), less the hit threshold, % at 10 µM; 310,000 tested, 0.51% active; AID 1511, 2009;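 active means activation above the mean of controls blocked by dofetilide plus 5 SD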;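 further: thallium influx through hERG after potassium depolarization seen as dye fluorescence rise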
Target sequence (Q12809 whole entry, looked up): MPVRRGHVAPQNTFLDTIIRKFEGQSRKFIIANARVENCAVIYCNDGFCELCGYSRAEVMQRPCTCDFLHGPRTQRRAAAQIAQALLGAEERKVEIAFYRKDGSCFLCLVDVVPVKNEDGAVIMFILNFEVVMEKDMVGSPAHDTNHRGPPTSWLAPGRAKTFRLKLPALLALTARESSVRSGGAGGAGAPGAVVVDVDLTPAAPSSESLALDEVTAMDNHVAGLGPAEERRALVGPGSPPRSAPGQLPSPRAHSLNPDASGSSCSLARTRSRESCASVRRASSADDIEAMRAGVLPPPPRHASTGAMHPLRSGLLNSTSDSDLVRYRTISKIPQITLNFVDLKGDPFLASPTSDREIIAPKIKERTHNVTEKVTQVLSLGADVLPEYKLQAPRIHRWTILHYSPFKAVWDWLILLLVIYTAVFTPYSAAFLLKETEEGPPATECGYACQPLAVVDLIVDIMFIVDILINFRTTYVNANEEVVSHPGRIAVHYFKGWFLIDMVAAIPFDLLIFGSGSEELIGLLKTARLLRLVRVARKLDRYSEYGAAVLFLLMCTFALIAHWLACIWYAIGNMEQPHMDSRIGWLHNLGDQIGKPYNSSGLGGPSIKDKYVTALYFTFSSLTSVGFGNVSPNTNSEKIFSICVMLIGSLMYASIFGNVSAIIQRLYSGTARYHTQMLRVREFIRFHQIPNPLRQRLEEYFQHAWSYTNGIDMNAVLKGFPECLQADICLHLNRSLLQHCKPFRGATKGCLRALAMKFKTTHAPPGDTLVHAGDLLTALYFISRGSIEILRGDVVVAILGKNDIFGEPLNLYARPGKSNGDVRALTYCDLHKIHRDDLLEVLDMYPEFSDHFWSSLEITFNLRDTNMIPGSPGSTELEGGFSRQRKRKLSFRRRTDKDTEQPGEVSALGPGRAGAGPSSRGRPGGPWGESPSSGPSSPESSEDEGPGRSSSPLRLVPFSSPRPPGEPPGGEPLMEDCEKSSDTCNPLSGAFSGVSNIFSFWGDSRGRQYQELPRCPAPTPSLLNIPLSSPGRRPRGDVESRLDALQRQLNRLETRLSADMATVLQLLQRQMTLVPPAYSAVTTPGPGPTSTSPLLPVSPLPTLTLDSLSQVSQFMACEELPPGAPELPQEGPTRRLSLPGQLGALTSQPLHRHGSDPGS
KCNQ1 block val = KCNQ1 potassium channel inhibitors, confirmation, cell-based, Tl flux, duplicate | KCNQ1 cell line, FluxOR thallium flux fluorescence | AID 588353, 2011 | inhibition, % at 10 µM | 1,600 tested, 93% active | shares compounds with KCNQ1 inh;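 active means primary screen active, with duplicate mean exceeding buffer control mean plus 3 SD of buffer wells, cut at about 28% in these data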;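 further: 0% = buffer control ratio and 100% = XE991 inhibitor control ratio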
CHO Tl flux = thallium flux effects in parental CHO cells, counter-screen for KCNQ1 inhibitor project, cell-based, Tl flux; 1,600 tested, 21% active; shares compounds with KCNQ1 inh; fluorescence ratio (Tl flux) at 10 µM; parental CHO-K1, FluxOR thallium flux fluorescence ratio; active compounds read low; zero means no signal rise above baseline;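 active means mean of duplicate thallium-flux fluorescence ratios in parental host cells more than 5 SD below the buffer control mean, cut at about 0.38 in these data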;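 further: ratio is peak minus minimum fluorescence divided by baseline fluorescence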
KCNQ2 inh = KCNQ2 channel inhibition, selectivity assay for KCNQ1 inhibitor project, cell-based | shares compounds with KCNQ1 inh | KCNQ2 cells, FluxOR thallium flux fluorescence | inhibition, % at 10 µM | 1,600 tested, 71% active;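 active means mean percent inhibition of the KCNQ2 thallium signal more than 5 SD above the buffer-only control wells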;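 further: KCNQ2 expressed in CHO cells; 0% = buffer control wells and 100% = XE-991 inhibitor control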
KCNQ1-KCNE1 inh = KCNQ1/KCNE1 channel inhibition, selectivity assay for KCNQ1 inhibitor project, CHO-K1 cells, thallium flux, FluxOR. 1,600 tested, 77% active. inhibition, % at 10 µM. shares compounds with KCNQ1 inh. FluxOR thallium flux fluorescence. AID 652147, 2013;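 active means mean percent inhibition of duplicate wells above the buffer-only control mean plus 3 SD of those controls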;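 further: 0% = buffer only wells and 100% = XE-991 inhibitor control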
KCNK9 inh conf = KCNK9 potassium channel inhibitors, confirmation, HEK293 cells, thallium flux, duplicate | 4,900 tested, 43% active | AID 492992, 2010 | FluxOR thallium flux fluorescence | inhibition, % at 10 µM | shares compounds with KCNK9 inh;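 active means thallium signal inhibited by more than 5 SD of the compound-free buffer control wells, on both duplicate plates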;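 further: 0% = assay buffer control wells without compound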
Kir2-1 spec = mouse Kir2.1 channel inhibition, confirmation, selectivity assay for KCNK9 modulator project, cell-based, HEK293, thallium flux | inhibition, % at 10 µM | Kir2.1 cells, FluxOR thallium flux fluorescence | 4,900 tested, 4% active | AID 492993, 2010 | shares compounds with KCNK9 inh;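 active means thallium signal drop more than 5 SD beyond the mean of the no-compound control wells, seen in both duplicate plates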;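 further: signal is fluorescence rise after thallium addition divided by baseline fluorescence; plate controls were assay buffer only for no effect and full block by chlorpromazine control for full effect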
HEK293 Tl ctr = thallium flux in non-induced HEK293 cells, confirmation, counter-screen for KCNK9 inhibitor project, cell-based, second counter screen, non-induced KCNK9-HEK293 | shares compounds with KCNK9 inh | FluxOR thallium flux | inhibition, % at 10 µM | 4,900 tested, 40% active | AID 492997, 2010;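 active means thallium signal drop beyond 5 SD of the untreated control mean, on both duplicate plates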;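 further: plate controls were buffer only IC0 wells for no effect and SID17386958 at its maximal inhibitory level for full effect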
KCNK3 inh conf = retest of human KCNK3 channel inhibitors, confirmation, CHO cells, FluxOR thallium flux, triplicate; 2,400 tested, 99% active; ratio percent of control, % at 10 µM; AID 651638, 2012; shares compounds with KCNK3 inh; FluxOR fluorescence; 0% buffer, 100% carvedilol maximal block;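 active means ratio percent of control, averaged over triplicates, above buffer control mean plus 5 SD, cut at about 64% in these data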;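 further: ratio is the fluorescence rise from min to max over baseline after thallium stimulus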
KCNK3 uninduced = thallium flux inhibition in non-induced cells, primary screen, counter-screen for KCNK3 inhibitor project, cell-based, non-induced KCNK3 line, FluxOR thallium, triplicate. thallium flux ratio (lower = more inhibition) at 10 µM. shares compounds with KCNK3 inh. AID 651747, 2012. 2,400 tested, 40% active. non-induced KCNK3 parental cells; active compounds read low;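 active means thallium flux ratio, averaged over three wells, more than 5 SD below the buffer control mean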;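 further: host cells are CHO cells without KCNK3 induction; ratio is peak minus trough fluorescence over baseline then normalized to buffer controls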
* hit, by the source's call.

Results for COc1ccccc1N1CCN(C(=O)CSc2nc3ccccc3nc2N2CCCCC2)CC1 ?
KCNK9 inh: inactive; KCNQ1 pot: inactive; KCNK3 inh: inactive; Kir21 inh: -3.02; KCNQ1 inh: 6*; hERG rescue: -18.4; KCNQ1 block val: 70.0*; CHO Tl flux: 0.521; KCNQ2 inh: inactive; KCNQ1-KCNE1 inh: 99.0%*; KCNK9 inh conf: inactive; Kir2-1 spec: inactive; HEK293 Tl ctr: inactive

How did CC1CC(NC(=O)c2cc3c(=O)n4ccccc4nc3n2C)CC(C)(C)C1 (stereo not given) do in these assays?
KCNK9 inh: inactive; KCNQ1 pot: inactive; KCNK3 inh: -9.23*; Kir21 inh: -0.87; KCNQ1 inh: 6*; hERG rescue: -7.5; KCNQ1 block val: 38.5*; CHO Tl flux: 0.417; KCNQ2 inh: 101.0%*; KCNQ1-KCNE1 inh: inactive; KCNK3 inh conf: 95.7*; KCNK3 uninduced: inactive

How did O=C(Nc1ccccc1)c1sc2cc(C(F)(F)F)cnc2c1-c1cccs1 do in these assays?
KCNK9 inh: -8.99*; KCNQ1 pot: inactive; KCNK3 inh: -9*; Kir21 inh: 0.56; KCNQ1 inh: inactive; hERG rescue: -8.3; KCNK9 inh conf: 40.5%*; Kir2-1 spec: inactive; HEK293 Tl ctr: 34.0%*; KCNK3 inh conf: 112.3*; KCNK3 uninduced: inactive

What do the screens show for `O=c1[nH]c(SCc2c(Cl)cccc2Cl)nc2ccccc12`?
KCNK9 inh: inactive; KCNQ1 pot: inactive; KCNK3 inh: inactive; Kir21 inh: -0.42; KCNQ1 inh: inactive; hERG rescue: -21.8

What do the screens show for `Cc1sc2ncnc(N3CCC(C(=O)Nc4cc(Cl)ccc4Cl)CC3)c2c1C`?
KCNK9 inh: inactive; KCNQ1 pot: inactive; KCNK3 inh: -10*; Kir21 inh: 0.15; KCNQ1 inh: 11*; hERG rescue: -14.5; KCNQ1 block val: 71.0*; CHO Tl flux: 0.458; KCNQ2 inh: 123.0%*; KCNQ1-KCNE1 inh: 99.0%*; KCNK3 inh conf: 127.0*; KCNK3 uninduced: 0.127*

What do the screens show for `CCCCN(CC)C(=O)CSc1nc2ccccc2c(=O)n1CC1COc2ccccc2O1` (stereo not given)?
KCNK9 inh: inactive; KCNQ1 pot: inactive; KCNK3 inh: inactive; Kir21 inh: 1.37; KCNQ1 inh: inactive; hERG rescue: -17.6; KCNK9 inh conf: inactive; Kir2-1 spec: inactive; HEK293 Tl ctr: inactive

How did Cc1cccc(SCC(=O)Nc2ccc3c(c2)OCCO3)c1 do in these assays?
KCNK9 inh: inactive; KCNQ1 pot: inactive; KCNK3 inh: inactive; Kir21 inh: -0.31; KCNQ1 inh: inactive; hERG rescue: -6.7

How did CC(C)c1nc(N2CCN(C(=O)c3ccccc3)CC2)c(C#N)c2c1COC(C)(C)C2 do in these assays?
KCNK9 inh: inactive; KCNQ1 pot: inactive; KCNK3 inh: inactive; Kir21 inh: -0.31; KCNQ1 inh: inactive; hERG rescue: -11.8; KCNK9 inh conf: inactive; Kir2-1 spec: inactive; HEK293 Tl ctr: inactive

What do the screens show for `CC(=O)N1c2ccc(S(=O)(=O)N(C)C3CCCCC3)cc2CC1C` (stereo not given)?
KCNK9 inh: inactive; KCNQ1 pot: inactive; KCNK3 inh: inactive; Kir21 inh: -1.55; KCNQ1 inh: inactive; hERG rescue: -5.9

What do the screens show for `CCN(CC)S(=O)(=O)c1cc(NC(=O)C2CCN(c3ncnc4sc(C)c(C)c34)CC2)ccc1Cl`?
KCNK9 inh: inactive; KCNQ1 pot: inactive; KCNK3 inh: -9.55*; Kir21 inh: 1.3; KCNQ1 inh: 6*; hERG rescue: -16.6; KCNQ1 block val: 58.0*; CHO Tl flux: 0.459; KCNQ2 inh: 72.0%*; KCNQ1-KCNE1 inh: 95.0%*; KCNK3 inh conf: 102.0*; KCNK3 uninduced: 0.157*

What do the screens show for `CCOC(=O)C1=C(C2=CCCCC2)c2ccc(OC)cc2N(S(=O)(=O)C(F)(F)F)C1C(=O)OCC` (stereo not given)?
KCNK3 inh: inactive

How did CCCCN(C(=O)Cc1ccc(S(=O)(=O)N2CCOCC2)s1)c1ccccc1 do in these assays?
KCNK9 inh: inactive; KCNQ1 pot: inactive; KCNK3 inh: inactive; Kir21 inh: -0.4; KCNQ1 inh: inactive; hERG rescue: -7.0; KCNK9 inh conf: inactive; Kir2-1 spec: inactive; HEK293 Tl ctr: inactive
